Where “and” joins values, the source holds several entries; their conditions need not be identical. Equal values may be shown once.
Test system: Fibroblast
Experiment: Multiplex assay against human fibroblast
Type: toxicity, cell-based
Procedure, shortened: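 Cells stained live at seeding with Hoechst33342, BioTracker Green Microtubule Cytoskeleton Dye, MitoTracker Red and Annexin V Alexa Fluor 680 were imaged on a CQ1 microscope at 37°C and 5% CO2 after compound addition. Their classification by CellPathfinder machine-learning gating ran from Hoechst high-intensity objects versus normal cells, to healthy, pyknosed or fragmented nuclei among normal cells, to mitotic or apoptotic among pyknosed cells. Tubulin, mitochondrial-mass and membrane-permeability phenotypes are per cents of healthy-nucleus cells.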

[1] = 12 h, 1 µM, compound concentration 1 uM
[2] = 12 h, 10 µM, compound concentration 10 uM
[3] = 24 h, 1 µM, compound concentration 1 uM
[4] = 24 h, 10 µM, compound concentration 10 uM
[5] = 48 h, 1 µM, compound concentration 1 uM
[6] = 48 h, 10 µM, compound concentration 10 uM

COCCNc1nc2ccc(C#CC3(O)CCCCC3)cc2n1-c1ccnc(N)n1
Population Apoptotic (%) [1]: 15.09% and 20.51% | Population Fragmented Nuclei (%) [1]: 19.05% and 7.25% | Population Healthy Nuclei (%) [1]: 44.9% and 73.91% | Population Hoechst High Intensity Objects (%) [1]: 0% | Population Membrane Permeable-Phenotype (%) [1]: 4.55% and 1.96% | Population Mitochondria Different-Phenotype (%) [1]: 9.09% and 12.42% | Population Mitotic Cells (%) [1]: 84.91% and 79.49% | Population Normal (%) [1]: 100% | Population Pyknosed Nuclei (%) [1]: 36.05% and 18.84% | Population Tubulin-Different-Phenotype (%) [1]: 18.18% and 27.45% | Total Cell Count [1]: 147 and 207 | Population Apoptotic (%) [2]: 2.5% and 7.32% | Population Fragmented Nuclei (%) [2]: 15.71% and 12.57% | Population Healthy Nuclei (%) [2]: 46.19% and 64% | Population Hoechst High Intensity Objects (%) [2]: 0% | Population Membrane Permeable-Phenotype (%) [2]: 7.22% and 1.79% | Population Mitochondria Different-Phenotype (%) [2]: 27.84% and 21.43% | Population Mitotic Cells (%) [2]: 97.5% and 92.68% | Population Normal (%) [2]: 100% | Population Pyknosed Nuclei (%) [2]: 38.1% and 23.43% | Population Tubulin-Different-Phenotype (%) [2]: 56.7% and 54.46% | Total Cell Count [2]: 210 and 175 | Population Apoptotic (%) [3]: 9.76% and 17.39% | Population Fragmented Nuclei (%) [3]: 9.09% and 9.43% | Population Healthy Nuclei (%) [3]: 62.24% and 79.72% | Population Hoechst High Intensity Objects (%) [3]: 0% | Population Membrane Permeable-Phenotype (%) [3]: 3.37% and 5.33% | Population Mitochondria Different-Phenotype (%) [3]: 11.24% and 10.06% | Population Mitotic Cells (%) [3]: 90.24% and 82.61% | Population Normal (%) [3]: 100% | Population Pyknosed Nuclei (%) [3]: 28.67% and 10.85% | Population Tubulin-Different-Phenotype (%) [3]: 19.1% and 25.44% | Total Cell Count [3]: 143 and 212 | Population Apoptotic (%) [4]: 12.33% and 20.59% | Population Fragmented Nuclei (%) [4]: 14.35% and 10.86% | Population Healthy Nuclei (%) [4]: 51.85% and 69.71% | Population Hoechst High Intensity Objects (%) [4]: 0% | Population Membrane Permeable-Phenotype (%) [4]: 3.57% and 1.64% | Population Mitochondria Different-Phenotype (%) [4]: 25% and 18.03% | Population Mitotic Cells (%) [4]: 87.67% and 79.41% | Population Normal (%) [4]: 100% | Population Pyknosed Nuclei (%) [4]: 33.8% and 19.43% | Population Tubulin-Different-Phenotype (%) [4]: 66.96% and 65.57% | Total Cell Count [4]: 216 and 175 | Population Apoptotic (%) [5]: 22.22% and 37.5% | Population Fragmented Nuclei (%) [5]: 10.74% and 6.49% | Population Healthy Nuclei (%) [5]: 77.18% and 86.58% | Population Hoechst High Intensity Objects (%) [5]: 0% | Population Membrane Permeable-Phenotype (%) [5]: 1.74% and 2.5% | Population Mitotic Cells (%) [5]: 77.78% and 62.5% | Population Normal (%) [5]: 100% | Population Pyknosed Nuclei (%) [5]: 12.08% and 6.93% | Population Tubulin-Different-Phenotype (%) [5]: 10.43% and 26.5% | Total Cell Count [5]: 149 and 231 | Population Apoptotic (%) [6]: 11.43% and 24% | Population Fragmented Nuclei (%) [6]: 12.66% and 9.66% | Population Healthy Nuclei (%) [6]: 72.57% and 76.14% | Population Hoechst High Intensity Objects (%) [6]: 0% | Population Membrane Permeable-Phenotype (%) [6]: 2.91% and 5.97% | Population Mitochondria Different-Phenotype (%) [6]: 18.02% and 10.45% | Population Mitotic Cells (%) [6]: 88.57% and 76% | Population Normal (%) [6]: 100% | Population Pyknosed Nuclei (%) [6]: 14.77% and 14.2% | Population Tubulin-Different-Phenotype (%) [6]: 42.44% and 58.96% | Total Cell Count [6]: 237 and 176

CNc1nc(NCc2ncccn2)c2c(-c3ccc4ncccc4c3)c[nH]c2n1
Population Fragmented Nuclei (%) [1]: 13.9% and 7.14% | Population Healthy Nuclei (%) [1]: 54.01% and 75.6% | Population Hoechst High Intensity Objects (%) [1]: 0% | Population Membrane Permeable-Phenotype (%) [1]: 2.97% and 3.94% | Population Mitochondria Different-Phenotype (%) [1]: 7.92% and 10.24% | Population Mitotic Cells (%) [1]: 95% and 75.86% | Population Normal (%) [1]: 100% | Population Pyknosed Nuclei (%) [1]: 32.09% and 17.26% | Population Tubulin-Different-Phenotype (%) [1]: 11.88% and 22.83% | Total Cell Count [1]: 187 and 168 | Population Apoptotic (%) [2]: 15.15% and 23.33% | Population Fragmented Nuclei (%) [2]: 8.7% and 4.55% | Population Healthy Nuclei (%) [2]: 70.81% and 81.82% | Population Hoechst High Intensity Objects (%) [2]: 0% | Population Membrane Permeable-Phenotype (%) [2]: 15.79% and 10% | Population Mitochondria Different-Phenotype (%) [2]: 16.67% and 13.89% | Population Mitotic Cells (%) [2]: 84.85% and 76.67% | Population Normal (%) [2]: 100% | Population Pyknosed Nuclei (%) [2]: 20.5% and 13.64% | Population Tubulin-Different-Phenotype (%) [2]: 33.33% and 51.67% | Total Cell Count [2]: 161 and 220 | Population Fragmented Nuclei (%) [3]: 11.26% and 5.29% | Population Healthy Nuclei (%) [3]: 65.37% and 85.29% | Population Hoechst High Intensity Objects (%) [3]: 0% | Population Membrane Permeable-Phenotype (%) [3]: 1.99% and 6.21% | Population Mitochondria Different-Phenotype (%) [3]: 3.31% and 4.83% | Population Mitotic Cells (%) [3]: 98.15% and 87.5% | Population Normal (%) [3]: 100% | Population Pyknosed Nuclei (%) [3]: 23.38% and 9.41% | Population Tubulin-Different-Phenotype (%) [3]: 12.58% and 11.72% | Total Cell Count [3]: 231 and 170 | Population Apoptotic (%) [4]: 23.08% and 26.09% | Population Fragmented Nuclei (%) [4]: 8.06% and 4.98% | Population Healthy Nuclei (%) [4]: 77.96% and 84.62% | Population Hoechst High Intensity Objects (%) [4]: 0% | Population Membrane Permeable-Phenotype (%) [4]: 2.76% and 4.28% | Population Mitochondria Different-Phenotype (%) [4]: 11.72% and 12.83% | Population Mitotic Cells (%) [4]: 76.92% and 73.91% | Population Normal (%) [4]: 100% | Population Pyknosed Nuclei (%) [4]: 13.98% and 10.41% | Population Tubulin-Different-Phenotype (%) [4]: 37.24% and 52.41% | Total Cell Count [4]: 186 and 221 | Population Apoptotic (%) [5]: 11.76% and 6.67% | Population Fragmented Nuclei (%) [5]: 8.43% and 2.79% | Population Healthy Nuclei (%) [5]: 85.06% and 88.83% | Population Hoechst High Intensity Objects (%) [5]: 0% | Population Membrane Permeable-Phenotype (%) [5]: 1.35% and 4.4% | Population Mitochondria Different-Phenotype (%) [5]: 11.26% and 5.66% | Population Mitotic Cells (%) [5]: 88.24% and 93.33% | Population Normal (%) [5]: 100% | Population Pyknosed Nuclei (%) [5]: 6.51% and 8.38% | Total Cell Count [5]: 261 and 179 | Population Apoptotic (%) [6]: 23.08% and 42.86% | Population Fragmented Nuclei (%) [6]: 11.86% and 6.28% | Population Healthy Nuclei (%) [6]: 81.44% and 90.58% | Population Hoechst High Intensity Objects (%) [6]: 0% | Population Membrane Permeable-Phenotype (%) [6]: 5.06% and 7.92% | Population Mitotic Cells (%) [6]: 76.92% and 57.14% | Population Normal (%) [6]: 100% | Population Pyknosed Nuclei (%) [6]: 6.7% and 3.14% | Population Tubulin-Different-Phenotype (%) [6]: 18.35% and 54.46% | Total Cell Count [6]: 194 and 223

Cl.Clc1cc2cc(c1)-c1cnn3ccc(nc13)NCCOCCO2
Population Apoptotic (%) [1]: 25.93% and 36.11% | Population Fragmented Nuclei (%) [1]: 12.14% and 4.56% | Population Healthy Nuclei (%) [1]: 61.65% and 80.5% | Population Hoechst High Intensity Objects (%) [1]: 0% | Population Membrane Permeable-Phenotype (%) [1]: 11.02% and 2.58% | Population Mitochondria Different-Phenotype (%) [1]: 4.72% and 10.82% | Population Mitotic Cells (%) [1]: 74.07% and 63.89% | Population Normal (%) [1]: 100% | Population Pyknosed Nuclei (%) [1]: 26.21% and 14.94% | Population Tubulin-Different-Phenotype (%) [1]: 11.02% and 23.2% | Total Cell Count [1]: 206 and 241 | Population Apoptotic (%) [2]: 10.2% and 20.59% | Population Fragmented Nuclei (%) [2]: 10.65% and 5.56% | Population Healthy Nuclei (%) [2]: 66.67% and 78.7% | Population Hoechst High Intensity Objects (%) [2]: 0% | Population Membrane Permeable-Phenotype (%) [2]: 8.33% and 4.71% | Population Mitochondria Different-Phenotype (%) [2]: 12.5% and 18.82% | Population Mitotic Cells (%) [2]: 89.8% and 79.41% | Population Normal (%) [2]: 100% | Population Pyknosed Nuclei (%) [2]: 22.69% and 15.74% | Population Tubulin-Different-Phenotype (%) [2]: 22.22% and 26.47% | Total Cell Count [2]: 216 | Population Apoptotic (%) [3]: 31.43% and 41.38% | Population Fragmented Nuclei (%) [3]: 12.22% and 6.72% | Population Healthy Nuclei (%) [3]: 71.95% and 82.46% | Population Hoechst High Intensity Objects (%) [3]: 0% | Population Membrane Permeable-Phenotype (%) [3]: 6.29% and 4.52% | Population Mitochondria Different-Phenotype (%) [3]: 3.14% and 6.33% | Population Mitotic Cells (%) [3]: 68.57% and 58.62% | Population Normal (%) [3]: 100% | Population Pyknosed Nuclei (%) [3]: 15.84% and 10.82% | Population Tubulin-Different-Phenotype (%) [3]: 15.09% and 21.72% | Total Cell Count [3]: 221 and 268 | Population Fragmented Nuclei (%) [4]: 7.39% and 6.93% | Population Healthy Nuclei (%) [4]: 79.13% and 78.79% | Population Hoechst High Intensity Objects (%) [4]: 0% | Population Membrane Permeable-Phenotype (%) [4]: 3.3% | Population Mitochondria Different-Phenotype (%) [4]: 8.79% and 13.74% | Population Mitotic Cells (%) [4]: 90.32% and 69.7% | Population Normal (%) [4]: 100% | Population Pyknosed Nuclei (%) [4]: 13.48% and 14.29% | Population Tubulin-Different-Phenotype (%) [4]: 20.33% and 33.52% | Total Cell Count [4]: 230 and 231 | Population Apoptotic (%) [5]: 31.03% and 50% | Population Fragmented Nuclei (%) [5]: 12.03% and 5.81% | Population Healthy Nuclei (%) [5]: 75.93% and 90.31% | Population Hoechst High Intensity Objects (%) [5]: 0% | Population Membrane Permeable-Phenotype (%) [5]: 3.28% and 3% | Population Mitotic Cells (%) [5]: 68.97% and 50% | Population Normal (%) [5]: 100% | Population Pyknosed Nuclei (%) [5]: 12.03% and 3.88% | Total Cell Count [5]: 241 and 258 | Population Apoptotic (%) [6]: 16.67% and 38.89% | Population Fragmented Nuclei (%) [6]: 10.79% and 5.86% | Population Healthy Nuclei (%) [6]: 86.72% and 86.61% | Population Hoechst High Intensity Objects (%) [6]: 0% | Population Membrane Permeable-Phenotype (%) [6]: 1.91% and 6.76% | Population Mitochondria Different-Phenotype (%) [6]: 11% and 9.66% | Population Mitotic Cells (%) [6]: 83.33% and 61.11% | Population Normal (%) [6]: 100% | Population Pyknosed Nuclei (%) [6]: 2.49% and 7.53% | Population Tubulin-Different-Phenotype (%) [6]: 13.88% and 38.65% | Total Cell Count [6]: 241 and 239
